Data: ChEMBL document CHEMBL5678806, “NMS-P937, an orally available, specific small-molecule polo-like kinase 1 inhibitor with antitumor activity in solid and hematologic malignancies” (Mol Cancer Ther, 2012)
The source made the active and inactive calls. No cut-off for these calls is given here.

Tests used:
[1] = target: RAC-alpha serine/threonine-protein kinase (Homo sapiens, UniProt P31749); test: Inhibition of N-terminal His6 tagged recombinant full-length human PKBalpha expressed in baculovirus infected Sf21 cells assessed as residual activity at 1 uM relative to control
Sequence of RAC-alpha serine/threonine-protein kinase (P31749 whole entry): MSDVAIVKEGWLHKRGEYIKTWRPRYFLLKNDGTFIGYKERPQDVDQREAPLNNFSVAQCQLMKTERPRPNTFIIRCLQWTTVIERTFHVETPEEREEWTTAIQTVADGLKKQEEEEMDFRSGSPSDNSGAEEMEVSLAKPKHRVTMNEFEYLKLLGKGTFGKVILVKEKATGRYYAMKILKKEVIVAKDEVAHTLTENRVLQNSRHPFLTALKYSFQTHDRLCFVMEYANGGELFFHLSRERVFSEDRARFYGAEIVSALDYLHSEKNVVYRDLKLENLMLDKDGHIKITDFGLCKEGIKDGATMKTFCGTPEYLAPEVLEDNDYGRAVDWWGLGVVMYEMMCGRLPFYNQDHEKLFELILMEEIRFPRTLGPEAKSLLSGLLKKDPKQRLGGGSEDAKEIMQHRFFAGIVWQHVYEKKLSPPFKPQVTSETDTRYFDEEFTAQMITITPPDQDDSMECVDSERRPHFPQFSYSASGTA

SK-BR-3 = test: Antiproliferative activity against human SK-BR-3 cells assessed as inhibition of cell growth incubated for 72 hrs by cell-titer glo assay; assay type: functional, cell-based; details: SK-BR-3, 72 h
NCI-H1299 = test: Antiproliferative activity against human NCI-H1299 cells assessed as inhibition of cell growth incubated for 72 hrs by cell-titer glo assay; assay type: functional, cell-based; details: NCI-H1299, 72 h
Method in brief: (§1)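 Cells from ATCC or ECACC, kept in supplier-recommended medium with 1% penicillin-streptomycin at 37°C, 5% CO₂. Seeded at 10,000–30,000/cm² (adherent) or 100,000/mL (nonadherent) in medium with 10% fetal calf serum. Dosed after 24 h in duplicate with serial dilutions. Viable cells read by CellTiter-Glo 72 h later. IC50 from sigmoidal fit. At least two independent experiments.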

SU-DHL-1 = test: Antiproliferative activity against human SU-DHL-1 cells assessed as inhibition of cell growth incubated for 72 hrs by cell-titer glo assay; assay type: functional, cell-based; details: SU-DHL-1, 72 h
HCT-116 [2] = test: Antitumor activity against human HCT-116 cells xenografted in nu/nu mouse assessed as tumor growth inhibition at 45 mg/kg, iv administered for 3 days relative to control; assay type: functional; details: HCT-116, 72 h, time 3 day, read-out: TGI
DLD-1 = test: Antiproliferative activity against human DLD-1 cells assessed as inhibition of cell growth incubated for 72 hrs by cell-titer glo assay; assay type: functional, cell-based; details: DLD-1, 72 h
Method in brief: (§2)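 Cells seeded 10,000–30,000/cm² (adherent) or 100,000/mL (suspension) in medium with 10% fetal calf serum; after 24 h treated in duplicate with serial dilutions for 72 h. Viable cells read by CellTiter-Glo luminescence; IC50 from sigmoidal fit; at least two independent experiments.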

HT-29 = test: Antiproliferative activity against human HT-29 cells assessed as inhibition of colony formation at <= 8 nmol/L incubated for 72 hrs and measured after 18 days by crystal violet staining based analysis; assay type: functional, cell-based
Method in brief: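 HT29 colon adenocarcinoma cells exposed to a range of concentrations for 72 h, then compound removed and cells replated and grown 18 days in compound-free medium; colony formation scored.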

NCI-H2170 = test: Antiproliferative activity against human NCI-H2170 cells assessed as inhibition of cell growth incubated for 72 hrs by cell-titer glo assay; assay type: functional, cell-based; details: NCI-H2170, 72 h; method in brief: as §1
[3] = Plasma concentration in nu/nu mouse xenografted with human HL-60 cells at 60 mg/kg, po administered for 10 days relative to control; assay type: ADME, organism-based; details: time 10 day
[4] = target: Eukaryotic elongation factor 2 kinase (Homo sapiens, UniProt O00418); test: Inhibition of EEF2K (unknown origin) in presence of [gamma-33P]ATP
Sequence of Eukaryotic elongation factor 2 kinase (O00418 whole entry): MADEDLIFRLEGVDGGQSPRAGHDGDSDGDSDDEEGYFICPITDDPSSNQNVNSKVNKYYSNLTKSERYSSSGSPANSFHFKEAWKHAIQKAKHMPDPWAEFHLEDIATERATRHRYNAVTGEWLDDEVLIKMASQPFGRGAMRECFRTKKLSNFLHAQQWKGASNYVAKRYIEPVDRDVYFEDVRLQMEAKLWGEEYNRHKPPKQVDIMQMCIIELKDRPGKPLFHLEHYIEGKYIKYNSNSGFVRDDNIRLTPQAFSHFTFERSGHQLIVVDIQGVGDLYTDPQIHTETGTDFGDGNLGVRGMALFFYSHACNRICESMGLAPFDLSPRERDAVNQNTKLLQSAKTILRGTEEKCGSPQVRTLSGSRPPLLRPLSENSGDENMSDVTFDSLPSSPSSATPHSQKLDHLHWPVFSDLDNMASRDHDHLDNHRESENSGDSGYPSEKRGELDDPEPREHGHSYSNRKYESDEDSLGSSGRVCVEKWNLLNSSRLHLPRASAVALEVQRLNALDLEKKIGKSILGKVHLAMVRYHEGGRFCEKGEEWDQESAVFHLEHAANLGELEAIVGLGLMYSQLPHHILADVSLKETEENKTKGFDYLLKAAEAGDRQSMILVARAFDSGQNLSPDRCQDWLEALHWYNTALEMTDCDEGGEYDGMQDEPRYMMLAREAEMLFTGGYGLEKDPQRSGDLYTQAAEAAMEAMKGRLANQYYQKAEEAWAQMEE

UACC-257 = test: Antiproliferative activity against human UACC-257 cells assessed as inhibition of cell growth incubated for 72 hrs by cell-titer glo assay; assay type: functional, cell-based; details: UACC-257, 72 h
HCT-116 [5] = test: Antitumor activity against human HCT-116 cells xenografted in nu/nu mouse assessed as tumor growth inhibition at 60 mg/kg, po administered for 8 days relative to control; assay type: functional; details: HCT-116, 192 h, time 8 day, read-out: TGI
[6] = target: Cyclin-dependent kinase 4/cyclin D1 (Homo sapiens, UniProt P11802); test: Inhibition of CDK4/CycD1 (unknown origin) in presence of [gamma-33P]ATP; assay type: protein-complex assay
Sequence of Cyclin-dependent kinase 4/cyclin D1 (P11802 whole entry): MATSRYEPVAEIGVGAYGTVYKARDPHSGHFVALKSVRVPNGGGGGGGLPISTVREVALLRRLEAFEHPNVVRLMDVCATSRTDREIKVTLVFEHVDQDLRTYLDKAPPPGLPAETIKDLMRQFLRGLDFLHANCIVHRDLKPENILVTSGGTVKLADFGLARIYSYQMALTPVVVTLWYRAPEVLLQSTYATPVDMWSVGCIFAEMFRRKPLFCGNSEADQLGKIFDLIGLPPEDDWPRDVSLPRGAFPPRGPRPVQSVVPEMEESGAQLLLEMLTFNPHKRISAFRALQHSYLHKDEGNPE
Sequence of Cyclin-dependent kinase 4/cyclin D1 (P24385 whole entry, further chain): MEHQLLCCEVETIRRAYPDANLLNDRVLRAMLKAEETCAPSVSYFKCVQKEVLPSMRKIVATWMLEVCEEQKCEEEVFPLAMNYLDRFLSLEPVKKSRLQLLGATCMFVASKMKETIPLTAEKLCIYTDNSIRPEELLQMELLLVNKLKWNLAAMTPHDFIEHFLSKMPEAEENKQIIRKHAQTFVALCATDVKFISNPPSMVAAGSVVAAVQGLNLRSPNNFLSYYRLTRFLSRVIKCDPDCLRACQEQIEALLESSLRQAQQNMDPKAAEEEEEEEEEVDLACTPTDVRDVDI

[7] = Antiproliferative activity against human GM03798 cells assessed as inhibition of cell growth incubated for 72 hrs by cell-titer glo assay; assay type: functional, cell-based; details: GM03798, 72 h; method in brief: as §2
[8] = target: Fibroblast growth factor receptor 4 (Homo sapiens) (UniProt P22455); test: Inhibition of N-terminal His6-tagged recombinant human FGFR4 (442 to 755 residues) expressed in baculovirus infected Sf21 cells assessed as residual activity at 1 uM relative to control
Sequence of Fibroblast growth factor receptor 4 (Homo sapiens) (P22455 22-802 limits assumed): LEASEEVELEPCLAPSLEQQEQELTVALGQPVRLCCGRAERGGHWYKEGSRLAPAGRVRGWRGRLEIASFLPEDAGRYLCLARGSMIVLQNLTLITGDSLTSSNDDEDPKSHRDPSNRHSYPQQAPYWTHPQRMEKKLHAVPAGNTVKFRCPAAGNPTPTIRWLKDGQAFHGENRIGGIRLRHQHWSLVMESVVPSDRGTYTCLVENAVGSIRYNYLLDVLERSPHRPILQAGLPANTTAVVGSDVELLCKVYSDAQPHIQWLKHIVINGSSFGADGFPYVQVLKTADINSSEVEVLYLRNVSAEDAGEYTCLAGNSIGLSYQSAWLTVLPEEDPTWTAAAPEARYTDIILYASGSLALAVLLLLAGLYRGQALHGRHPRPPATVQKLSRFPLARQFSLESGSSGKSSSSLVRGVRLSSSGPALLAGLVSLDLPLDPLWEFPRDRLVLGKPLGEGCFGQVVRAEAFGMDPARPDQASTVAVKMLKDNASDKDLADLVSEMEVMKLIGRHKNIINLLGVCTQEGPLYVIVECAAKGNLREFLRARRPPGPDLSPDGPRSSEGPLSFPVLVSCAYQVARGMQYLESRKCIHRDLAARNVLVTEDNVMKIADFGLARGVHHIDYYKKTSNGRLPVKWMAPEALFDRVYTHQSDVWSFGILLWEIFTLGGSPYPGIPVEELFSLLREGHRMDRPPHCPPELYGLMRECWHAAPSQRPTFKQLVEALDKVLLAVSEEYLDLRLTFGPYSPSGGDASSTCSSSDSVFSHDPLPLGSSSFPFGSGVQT

U2OS = test: Induction of apoptosis in human U2OS cells assessed as colocalization of cells by measuring activation of caspase 3 incubated for 24 hrs by DRAQ 5 staining based high content imaging assay relative to control; assay type: functional
LNCaP = test: Antiproliferative activity against human LNCaP cells assessed as inhibition of cell growth incubated for 72 hrs by cell-titer glo assay; assay type: functional, cell-based
Method in brief: (§3)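 Cells seeded at 10,000–30,000/cm² (adherent) or 100,000/mL (nonadherent) in medium with 10% fetal calf serum; after 24 h, treated in duplicate with serial dilutions for 72 h. Viable cell number read by CellTiter-Glo luminescence; IC50 from sigmoidal fit; at least two independent experiments.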

LCLC-97TM1 = test: Antiproliferative activity against human LCLC-97TM1 cells assessed as inhibition of cell growth incubated for 72 hrs by cell-titer glo assay; assay type: functional, cell-based; details: LCLC-97TM1, 72 h; method in brief: as §3
A2780 = test: In vivo inhibition of PLK1 in human A2780 cells xenografted in nu/nu mouse assessed as decreased TCTP phosphorylation on Ser46 at 90 to 120 mg/kg, po administered for 6 to 12 hrs by Western blotting analysis; assay type: functional, organism-based; details: dose lower 90.0 mg/kg, dose upper […], time lower 6.0 hrs
T84 = test: Antiproliferative activity against human T84 cells assessed as inhibition of cell growth incubated for 72 hrs by cell-titer glo assay; assay type: functional, cell-based; details: T84, 72 h
[9] = target: Homeodomain-interacting protein kinase 2 (Homo sapiens) (UniProt Q9H2X6); test: Inhibition of N-terminal His6-tagged recombinant human HIPK2 (165 to 564 residues) expressed in baculovirus infected Sf21 cells assessed as residual activity at 1 uM relative to control
Sequence of Homeodomain-interacting protein kinase 2 (Homo sapiens) (Q9H2X6 whole entry, looked up, the tested form may be a part): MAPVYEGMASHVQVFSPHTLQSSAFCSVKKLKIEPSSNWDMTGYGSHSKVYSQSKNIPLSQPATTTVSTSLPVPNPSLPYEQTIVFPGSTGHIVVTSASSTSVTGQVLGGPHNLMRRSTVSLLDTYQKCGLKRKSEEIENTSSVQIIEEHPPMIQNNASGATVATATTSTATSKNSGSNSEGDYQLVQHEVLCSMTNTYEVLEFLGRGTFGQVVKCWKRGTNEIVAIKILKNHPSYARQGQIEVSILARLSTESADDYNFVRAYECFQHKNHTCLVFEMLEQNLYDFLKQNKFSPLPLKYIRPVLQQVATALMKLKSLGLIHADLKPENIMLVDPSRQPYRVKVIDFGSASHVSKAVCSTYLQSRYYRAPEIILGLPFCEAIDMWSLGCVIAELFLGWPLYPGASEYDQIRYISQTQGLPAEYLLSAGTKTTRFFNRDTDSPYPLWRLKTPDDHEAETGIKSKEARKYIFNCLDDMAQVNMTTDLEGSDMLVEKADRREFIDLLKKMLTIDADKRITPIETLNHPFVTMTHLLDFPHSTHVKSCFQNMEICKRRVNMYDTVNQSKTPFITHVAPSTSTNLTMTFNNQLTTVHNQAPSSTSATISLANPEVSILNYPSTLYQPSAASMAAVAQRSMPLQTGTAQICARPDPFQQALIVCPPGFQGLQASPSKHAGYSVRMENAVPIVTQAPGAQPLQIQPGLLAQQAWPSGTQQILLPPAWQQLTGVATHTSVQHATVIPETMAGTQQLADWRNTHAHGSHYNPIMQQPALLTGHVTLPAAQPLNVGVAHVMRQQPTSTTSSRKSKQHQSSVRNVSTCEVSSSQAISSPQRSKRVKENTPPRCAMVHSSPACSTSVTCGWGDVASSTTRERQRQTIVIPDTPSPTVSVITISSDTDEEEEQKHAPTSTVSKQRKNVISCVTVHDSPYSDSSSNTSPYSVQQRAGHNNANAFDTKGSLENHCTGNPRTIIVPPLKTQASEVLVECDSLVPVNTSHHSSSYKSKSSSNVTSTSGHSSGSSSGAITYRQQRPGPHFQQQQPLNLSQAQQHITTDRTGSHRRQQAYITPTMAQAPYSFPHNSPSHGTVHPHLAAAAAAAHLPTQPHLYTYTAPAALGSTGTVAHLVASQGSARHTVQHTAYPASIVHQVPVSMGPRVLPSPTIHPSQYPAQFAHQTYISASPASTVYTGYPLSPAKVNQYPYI

U-87 MG = test: Antiproliferative activity against human U-87 MG cells assessed as inhibition of cell growth incubated for 72 hrs by cell-titer glo assay; assay type: functional, cell-based, U-87MG ATCC
[10] = Antiproliferative activity against human LUDLU-1 cells assessed as inhibition of cell growth incubated for 72 hrs by cell-titer glo assay; assay type: functional, cell-based; details: LUDLU-1, 72 h; method in brief: as §3
[11] = target: ALK tyrosine kinase receptor (Homo sapiens) (UniProt Q9UM73); test: Inhibition of N-terminal His6-tagged recombinant human ALK (1058 to end residues) expressed in baculovirus infected Sf21 cells assessed as residual activity at 0.1 uM relative to control
[12] = target: Serine/threonine-protein kinase Nek11 (Homo sapiens) (UniProt Q8NG66); test: Inhibition of 6His-tagged recombinant human full-length NEK11 expressed in baculovirus infected Sf21 cells assessed as residual activity at 0.1 uM relative to control
SF-539 = test: Antiproliferative activity against human SF-539 cells assessed as inhibition of cell growth incubated for 72 hrs by cell-titer glo assay; assay type: functional, cell-based; details: SF-539, 72 h; method in brief: as §1
[13] = target: Casein kinase I isoform gamma-1 (Homo sapiens) (UniProt Q9HCP0); test: Inhibition of N-terminal 6His-tagged recombinant human CK1gamma1 (25 to 355 residues) expressed in baculovirus infected Sf21 cells assessed as residual activity at 1 uM relative to control
Sequence of Casein kinase I isoform gamma-1 (Homo sapiens) (Q9HCP0 whole entry, looked up, the tested form may be a part, canonical isoform): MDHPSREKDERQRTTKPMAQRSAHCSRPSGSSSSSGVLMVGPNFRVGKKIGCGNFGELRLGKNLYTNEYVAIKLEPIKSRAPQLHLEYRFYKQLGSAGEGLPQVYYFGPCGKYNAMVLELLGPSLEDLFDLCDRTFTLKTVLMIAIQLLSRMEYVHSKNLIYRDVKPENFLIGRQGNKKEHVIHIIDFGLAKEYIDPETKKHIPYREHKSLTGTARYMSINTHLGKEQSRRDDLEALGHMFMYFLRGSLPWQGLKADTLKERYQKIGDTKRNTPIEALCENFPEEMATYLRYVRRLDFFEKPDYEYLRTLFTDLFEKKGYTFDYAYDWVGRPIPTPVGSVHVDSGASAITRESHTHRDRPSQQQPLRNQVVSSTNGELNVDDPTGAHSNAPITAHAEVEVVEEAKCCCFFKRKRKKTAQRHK

[14] = target: Mitogen-activated protein kinase 13 (Homo sapiens) (UniProt O15264); test: Inhibition of recombinant GST-tagged fusion protein fused to full length human SAPK4 expressed in E. coli assessed as residual activity at 0.1 uM relative to control
Sequence of Mitogen-activated protein kinase 13 (Homo sapiens) (O15264 whole entry, the tested form may be a part): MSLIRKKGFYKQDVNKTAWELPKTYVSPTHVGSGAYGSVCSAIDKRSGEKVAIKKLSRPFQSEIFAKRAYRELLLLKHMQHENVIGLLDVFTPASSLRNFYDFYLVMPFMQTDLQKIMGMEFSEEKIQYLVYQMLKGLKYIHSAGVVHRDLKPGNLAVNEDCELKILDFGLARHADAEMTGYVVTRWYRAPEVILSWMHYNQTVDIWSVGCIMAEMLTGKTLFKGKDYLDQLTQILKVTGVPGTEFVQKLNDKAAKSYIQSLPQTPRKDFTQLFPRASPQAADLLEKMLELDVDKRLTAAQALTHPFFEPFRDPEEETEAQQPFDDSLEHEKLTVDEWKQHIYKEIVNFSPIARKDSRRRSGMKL

Molecule `CN1CCN(c2ccc(OC(F)(F)F)c(Nc3ncc4c(n3)-c3c(c(C(N)=O)nn3CCO)CC4)c2)CC1` [ONVANSERTIB] has an Activity [1] of 88%, an IC50 (SK-BR-3) of 35 nM and an IC50 (NCI-H1299) of 347 nM. It also gave an IC50 (SU-DHL-1) of 96 nM, an inhibition in vivo at 45 mg/kg (HCT-116 [2]) of 83% and an IC50 (DLD-1) of 329 nM. For the same molecule, the Activity (HT-29) was “Active”, the IC50 (NCI-H2170) was 15 nM and the concentration at 240 h [3] was 433 nM. For the same molecule, the IC50 [4] was over 10000 nM, the IC50 (UACC-257) was 441 nM and the inhibition in vivo at 60 mg/kg (HCT-116 [5]) was 79%. For the same molecule, the IC50 [6] was over 10000 nM, the IC50 [7] was 55 nM and the Activity [8] was 90%. The Activity (U2OS) was 13%, the IC50 (LNCaP) was 82 nM and the IC50 (LCLC-97TM1) was 32 nM. The inhibition (A2780) was “Active”, the IC50 (T84) was 174 nM and the Activity [9] was 96%. For the same molecule, the IC50 (U-87 MG) was 991 nM, the IC50 [10] was 32 nM and the Activity [11] was 145%. For the same molecule, the Activity [12] was 114%, the IC50 (SF-539) was 47 nM and the Activity [13] was 60%. It also gave an Activity [14] of 113%.
